# Measurements pooled from the literature.
# Protocols differ between the studies behind these lines.
# Target: Serine/threonine-protein kinase/endoribonuclease IRE1 (ERN1, Homo sapiens, UniProt O75460)
SMILES,effect on,technique,concentration,remaining binding
FC(F)(F)Oc1cccc(-c2cnc3ccc(-c4ccncc4)nn23)c1,cell-free assay,competition with immobilised ligand,5 µM,79%
CNCc1ccccc1-c1csc([C@@H](C)Nc2nc(C)nc3cc(OC)c(OC)cc23)c1,cell-free assay,competition with immobilised ligand,1 µM,100%
N[C@@H]1CCN(c2nccc(-c3cnn4ncccc34)n2)C1,binding,,1 µM,100%
CCOCCn1cc(C(=O)Nc2ccc(-n3nc(-c4cccnc4)cc3C(F)(F)F)cn2)ccc1=O,cell-free assay,competition with immobilised ligand,1 µM,87%
O=C(c1ccc(Nc2ncc(Cl)c(-c3cc4ccccc4s3)n2)cc1)N1CCC(N2CCCC2)CC1,binding,competition with immobilised ligand,1 µM,37%
CCC(=O)N[C@H]1CC[C@@H](C(=O)N(C)c2ccc(-c3nc4ccccc4o3)cc2)C1,cell-free assay,competition with immobilised ligand,1 µM,91%
O=C(c1ccc(Nc2nccc(-c3cc4ccccc4s3)n2)cc1)N1CCC(N2CCCC2)CC1,binding,competition with immobilised ligand,1 µM,41%
CCCCN(CCCC)C(=O)CN1C[C@@H](c2cc(OC)c3c(c2)OCO3)[C@H](C(=O)O)[C@H]1CC(C)(C)CCC,cell-free assay,competition with immobilised ligand,1 µM,100%
CN(C)c1nccc(-c2cnc3ncccn23)n1,binding,,1 µM,60%
CCN1CCN(Cc2ccc(C(=O)Nc3ccc(C)c(Oc4ccc5c(c4)CC(=O)N5)c3)cc2C(F)(F)F)CC1,binding,competition with immobilised ligand,1 µM,100%
CNC(=O)[C@@H]1CC[C@@H](n2c(-c3ccc4cnccc4c3)nc3ccc(C(=O)NCc4cccc(C(N)=O)c4)cc32)C1,binding,competition with immobilised ligand,1 µM,97%
CN(C)c1nccc(-c2cnn3ncccc23)n1,binding,,1 µM,100%
COc1ncc2cc3ccccc3nc2c1C#N,cell-free assay,competition with immobilised ligand,5 µM,93%
CN(CCCC(F)(F)F)c1nccc(-c2cnn3ncccc23)n1,binding,,1 µM,97%
O=C(Nc1c[nH]nc1C(=O)NC1CCNCC1)c1cc(F)cc(F)c1,binding,competition with immobilised ligand,1 µM,86%
CCCOc1ccc([C@H]2[C@H](C(=O)O)[C@@H](c3ccc4c(c3)OCO4)CN2CC(=O)Nc2c(CC)cccc2CC)cc1,cell-free assay,competition with immobilised ligand,1 µM,86%
CC1CCCN1c1nccc(-c2cnn3ncccc23)n1 (stereo not drawn),binding,,1 µM,100%
COc1cnc(Nc2cccc(S(N)(=O)=O)c2)nc1N1CCN(c2ccccc2)C(=O)C1,binding,competition with immobilised ligand,1 µM,78%
C[C@@H]1CCN(c2nccc(-c3cnn4ncccc34)n2)C1,binding,,1 µM,100%
Cc1cc(NC(=O)c2cccc(S(F)(F)(F)(F)F)c2)cc(-n2ccn3nc(-c4cccnc4)cc23)c1,cell-free assay,competition with immobilised ligand,1 µM,99.2%
O=C(NCCCN1CCOCC1)c1ccc(Nc2ncc(Cl)c(-c3ccc(Cl)s3)n2)cc1,binding,competition with immobilised ligand,1 µM,27%
